ChEMBL document CHEMBL1155742, “Phomoxanthones A and B, novel xanthone dimers from the endophytic fungus Phomopsis species” (J Nat Prod, 2001)
In brackets after ≈: the same amount, converted by molar mass.

Tests used:
Plasmodium falciparum = experiment: Antimalarial activity against multidrug-resistant Plasmodium falciparum K1 by [3H]hypoxanthine uptake; format: functional, organism-based
How it was run: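 Multidrug-resistant P. falciparum K1 tested in vitro by microculture radioisotope technique. IC50 is the concentration giving 50% reduction of parasite growth, measured as [3H]-hypoxanthine uptake, reported in µg/mL.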

[1] = system: Mycobacterium tuberculosis; experiment: Antitubercular activity against Mycobacterium tuberculosis H37Ra by microplate Alamar blue assay; format: functional
How it was run: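 Growth inhibition of M. tuberculosis H37Ra measured by Microplate Alamar Blue Assay; activity reported as MIC in µg/mL.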

KB = experiment: Cytotoxicity against human KB cells by SRB assay; format: functional, cell-based
How it was run: (§1)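 Purified compounds tested for cytotoxicity by a colorimetric method on human epidermoid carcinoma KB, human breast cancer BC-1 and African monkey kidney fibroblast Vero cells. Values are IC50 in µg/mL. Ellipticine served as the standard for KB and BC-1.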

[2] = Cytotoxicity against human BC1 cells by SRB assay; format: functional, cell-based; how it was run: as §1
Vero = experiment: Cytotoxicity against african green monkey Vero cells by SRB assay; format: cell-based; conditions: Chlorocebus sabaeus; how it was run: as §1

Row | SMILES | IC50 (Plasmodium falciparum) | MIC [1] | IC50 (KB) | IC50 [2] | IC50 (Vero)
1 | C[C@@H]1CC[C@H]2[C@@H](C)C(=O)O[C@@H]3O[C@@]4(C)CC[C@@H]1[C@]32OO4 [ARTEMISININ] | 0.0011 µg/mL (≈ 0.0039 µM) | – | – | – | –
2 | C[C@@H]1CC(O)=C2C(=O)c3c(O)ccc(-c4ccc(O)c5c4O[C@@]4(CO)C(=C(O)C[C@@H](C)[C@H]4O)C5=O)c3O[C@]2(CO)[C@@H]1O [DEACETYLPHOMOXANTHONE A] | > 20 µg/mL | > 200 µg/mL | > 20 µg/mL | > 20 µg/mL | > 50 µg/mL
3 | Cc1c2ccncc2c(C)c2c1[nH]c1ccccc12 [ELLIPTECINE] | – | – | 0.46 µg/mL (≈ 1.87 µM) | 0.6 µg/mL (≈ 2.44 µM) | –
4 | NNC(=O)c1ccncc1 [ISONIAZID] | – | 0.05 µg/mL (≈ 0.365 µM) | – | – | –
5 | NC[C@H]1O[C@H](O[C@H]2[C@H](O)[C@@H](O[C@H]3O[C@H](CO)[C@@H](O)[C@H](N)[C@H]3O)[C@H](N)C[C@@H]2N)[C@H](O)[C@@H](O)[C@@H]1O.O=S(=O)(O)O [KANAMYCIN SULFATE] | – | 2.5 µg/mL | – | – | –
6 | CC(=O)OC[C@]12Oc3c(-c4ccc(O)c5c4O[C@@]4(COC(C)=O)C(=C(O)C[C@@H](C)[C@H]4OC(C)=O)C5=O)ccc(O)c3C(=O)C1=C(O)C[C@@H](C)[C@H]2OC(C)=O [PHOMOXANTHONE A] | 0.11 µg/mL (≈ 0.147 µM) | 0.5 µg/mL (≈ 0.666 µM) | 0.99 µg/mL (≈ 1.32 µM) | 0.51 µg/mL (≈ 0.679 µM) | 1.4 µg/mL (≈ 1.86 µM)
7 | CC(=O)OC[C@]12Oc3ccc(-c4ccc(O)c5c4O[C@@]4(COC(C)=O)C(=C(O)C[C@@H](C)[C@H]4OC(C)=O)C5=O)c(O)c3C(=O)C1=C(O)C[C@@H](C)[C@H]2OC(C)=O [PHOMOXANTHONE B] | 0.33 µg/mL (≈ 0.44 µM) | 6.25 µg/mL (≈ 8.33 µM) | 4.1 µg/mL (≈ 5.46 µM) | 0.7 µg/mL (≈ 0.932 µM) | 1.8 µg/mL (≈ 2.4 µM)
